Consider five molecules from ChEMBL document CHEMBL1629622, “Isolation of VanB-type Enterococcus faecalis strains from nosocomial infections: first report of the isolation and identification of the pheromone-responsive plasmids pMG2200, Encoding VanB-type vancomycin resistance and a Bac41-type bacteriocin, and pMG2201, encoding erythromycin resistance and …” (2009).

What all share (assay type): functional, organism-based
Test [1] relates to Enterococcus faecalis. In words: Induction of aggregation of Enterococcus faecalis JH2SS harboring pMG2201 at 100 ng/ml. The procedure, abridged:
(§1)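 Donor E. faecalis JH2SS carrying the plasmid, exposed 2 h to synthetic pheromone (cAD1, cPD1, cCF10, cOB1 or cAM373 at 100 ng/ml) or to FA2-2 culture filtrate. Aggregation (clumping) of cells scored visually afterwards. A short 10-min mating with FA2-2 followed induction.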

Test [2] has as its system Enterococcus faecalis. Briefly: Induction of aggregation of Enterococcus faecalis JH2SS harboring pMG2200 at 100 ng/ml. The procedure, abridged:
as §1

The subject of test [3] is Enterococcus faecalis. Briefly: Induction of transfer of plasmid pMG2200 in Enterococcus faecalis JH2SS at 100 ng/ml. The procedure, abridged: (§2)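 Donor E. faecalis JH2SS carrying pMG2200 and pAM714 was exposed for 2 h to a synthetic pheromone (cCF10 or cAD1, 100 ng/ml) to induce aggregation-mating. A short 10-min mating with recipient FA2-2 followed. Transfer frequency was scored as transconjugants per donor cell at the end of mating.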

In test [4] the test system is Enterococcus faecalis. Briefly: Induction of transfer of plasmid pAM714 in Enterococcus faecalis JH2SS at 100 ng/ml. The procedure, abridged:
as §2

Structures are written as SMILES. Calls of active or inactive are those of the source. No cut-off for these calls is given here. Residues, ends and D or L forms follow the SMILES beside them.

Take `CC[C@H](C)[C@H](NC(=O)[C@H](C)N)C(=O)N[C@@H](Cc1ccccc1)C(=O)N[C@H](C(=O)N[C@@H](CC(C)C)C(=O)N[C@@H](C)C(=O)N[C@@H](CO)C(=O)O)[C@@H](C)CC` (H-AIFILAS-OH): the result in the test on Enterococcus faecalis [1] and in the test on Enterococcus faecalis [2] was inactive.

`CSCC[C@H](NC(=O)[C@@H](NC(=O)[C@H](CC(C)C)NC(=O)[C@@H](N)Cc1ccccc1)C(C)C)C(=O)N[C@@H](Cc1ccccc1)C(=O)N[C@@H](CC(C)C)C(=O)N[C@@H](CO)C(=O)NCC(=O)O` (H-FLVMFLSG-OH): the result in the test with Enterococcus faecalis [1] and with Enterococcus faecalis [2] was inactive.

In the case of `CC(C)C[C@H](NC(=O)[C@H](CO)NC(=O)[C@H](Cc1ccccc1)NC(=O)[C@@H](N)CC(C)C)C(=O)N[C@H](C(=O)N[C@@H](CC(C)C)C(=O)N[C@@H](C)C(=O)NCC(=O)O)C(C)C` (H-LFSLVLAG-OH), the result in the test with Enterococcus faecalis [3] and in the test on Enterococcus faecalis [2] was inactive. The outcome in the test with Enterococcus faecalis [1] and in the test with Enterococcus faecalis [4] was Active.

Regarding `CC(C)C[C@H](NC(=O)[C@@H](NC(=O)[C@@H](NC(=O)[C@@H](N)CC(C)C)C(C)C)[C@@H](C)O)C(=O)N[C@H](C(=O)N[C@@H](Cc1ccccc1)C(=O)N[C@H](C(=O)O)C(C)C)C(C)C` (H-LVTLVFV-OH), the outcome in the test on Enterococcus faecalis [3] and with Enterococcus faecalis [2] was Active. The result with Enterococcus faecalis [1] and with Enterococcus faecalis [4] was inactive.

Consider `CC(C)C[C@H](NC(=O)[C@@H](NC(=O)[C@H](C)NC(=O)[C@@H](N)C(C)C)C(C)C)C(=O)N[C@H](C(=O)N[C@@H](CC(C)C)C(=O)NCC(=O)N[C@@H](C)C(=O)O)C(C)C` (H-VAVLVLGA-OH), for which the result in the test on Enterococcus faecalis [1] and with Enterococcus faecalis [2] was inactive.
